Laboratory results reported in ChEMBL document CHEMBL3244382, “Structural requirements for antileukemic activity among the naturally occurring and semisynthetic maytansinoids” (J Med Chem, 1978).
Converted amounts (≈) assume the structure as drawn. The source made the active and inactive calls.

Key:
P388 [1] = experiment: Antitumor activity against mouse P388 cells allografted in PS mouse assessed as median survival time at 0.2 ug/kg relative to control; assay type: functional
Summary of the method: (§1)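 P388 leukemia (PS) in mice, six mice started per dose group. Read-out is T/C: median survival time of the treated group divided by that of the untreated control group, expressed as a percent. The NIH protocol counts a compound as active when T/C > 125%.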

Mus musculus [2] = experiment: Toxicity in PS mouse allografted with mouse P388 cells assessed as survival at 25 ug/kg after 4 days; assay type: organism-based; settings: in vivo, 0.025 mg/kg, 96 h
Summary of the method: (§2)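 PS (P388) leukemic mice, six started per dose group. Toxicity scored as survivors on the toxicity day over the number of mice started. The toxicity day is normally 4 days after the first injection.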

P388 [3] = experiment: Antitumor activity against mouse P388 cells allografted in PS mouse assessed as median survival time at 50 ug/kg relative to control; assay type: functional; summary of the method: as §1
Mus musculus [4] = experiment: Toxicity in PS mouse allografted with mouse P388 cells assessed as change in body weight at 3.1 ug/kg relative to control; assay type: organism-based; settings: in vivo, 0.0031 mg/kg
Summary of the method: (§3)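 P388 (PS) leukemia in mice, 6 mice per dose group. Weight change is the difference in grams between treated and control animals. Survivors are recorded on toxicity day, normally 4 days after the first injection.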

Mus musculus [5] = experiment: Toxicity in PS mouse allografted with mouse P388 cells assessed as survival at 6.2 ug/kg after 4 days; assay type: organism-based; settings: in vivo, 0.0062 mg/kg, 96 h; summary of the method: as §2
P388 [6] = experiment: Antitumor activity against mouse P388 cells allografted in PS mouse assessed as median survival time at 1.6 ug/kg relative to control; assay type: functional; summary of the method: as §1
Mus musculus [7] = experiment: Toxicity in PS mouse allografted with mouse P388 cells assessed as change in body weight at 12.5 ug/kg relative to control; assay type: organism-based; settings: in vivo, 0.0125 mg/kg; summary of the method: as §3
Mus musculus [8] = experiment: Toxicity in PS mouse allografted with mouse P388 cells assessed as survival at 0.4 ug/kg after 4 days; assay type: organism-based; settings: in vivo, 0.0004 mg/kg, 96 h; summary of the method: as §2
P388 [9] = experiment: Antitumor activity against mouse P388 cells allografted in PS mouse assessed as median survival time at 0.1 ug/kg relative to control; assay type: functional; summary of the method: as §1
P388 [10] = experiment: Antitumor activity against mouse P388 cells allografted in PS mouse assessed as median survival time at 0.8 ug/kg relative to control; assay type: functional; summary of the method: as §1
P388 [11] = experiment: Antitumor activity against mouse P388 cells allografted in PS mouse assessed as median survival time at 25 ug/kg relative to control; assay type: functional; summary of the method: as §1
Mus musculus [12] = experiment: Toxicity in PS mouse allografted with mouse P388 cells assessed as change in body weight at 0.4 ug/kg relative to control; assay type: organism-based; settings: in vivo, 0.0004 mg/kg
Summary of the method: (§4)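 PS (P388 leukemia) mice, six per dose group. Toxicity read as the difference in grams between the weights of treated and control animals.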

P388 [13] = experiment: Antitumor activity against mouse P388 cells allografted in PS mouse assessed as median survival time at 0.4 ug/kg relative to control; assay type: functional; summary of the method: as §1
Mus musculus [14] = experiment: Toxicity in PS mouse allografted with mouse P388 cells assessed as change in body weight at 0.2 ug/kg relative to control; assay type: organism-based; settings: in vivo, 0.0002 mg/kg; summary of the method: as §4
Mus musculus [15] = experiment: Toxicity in PS mouse allografted with mouse P388 cells assessed as change in body weight at 25 ug/kg relative to control; assay type: organism-based; settings: in vivo, 0.025 mg/kg; summary of the method: as §3
Mus musculus [16] = experiment: Toxicity in PS mouse allografted with mouse P388 cells assessed as survival at 0.1 ug/kg after 4 days; assay type: organism-based; settings: in vivo, 0.0001 mg/kg, 96 h; summary of the method: as §2
Mus musculus [17] = experiment: Toxicity in PS mouse allografted with mouse P388 cells assessed as survival at 0.8 ug/kg after 4 days; assay type: organism-based; settings: in vivo, 0.0008 mg/kg, 96 h; summary of the method: as §2
Mus musculus [18] = experiment: Toxicity in PS mouse allografted with mouse P388 cells assessed as change in body weight at 0.1 ug/kg relative to control; assay type: organism-based; settings: in vivo, 0.0001 mg/kg; summary of the method: as §4
Paracentrotus lividus = experiment: Antimitotic activity against sea urchin eggs assessed as drug level causing inhibition of mitosis; assay type: functional; settings: Egg
Mus musculus [19] = experiment: Toxicity in PS mouse allografted with mouse P388 cells assessed as survival at 3.1 ug/kg after 4 days; assay type: organism-based; settings: in vivo, 0.0031 mg/kg, 96 h; summary of the method: as §2
Tubulin (Homo sapiens) = Tubulin (Homo sapiens) (UniProt P68371+Q9H4B7+P0DPH7+P68366+Q13509+Q71U36+P04350+Q3ZCM7+P07437+P68363+Q9BQE3+Q6PEY2+Q13885+Q9BVA1+Q9BUF5); experiment: Inhibition of brain tubulin polymerization (unknown origin) at 37 degC by spectrophotometry
Mus musculus [20] = experiment: Toxicity in PS mouse allografted with mouse P388 cells assessed as change in body weight at 1.6 ug/kg relative to control; assay type: organism-based; settings: in vivo, 0.0016 mg/kg; summary of the method: as §3
P388 [21] = experiment: Antitumor activity against mouse P388 cells allografted in PS mouse assessed as median survival time at 3.1 ug/kg relative to control; assay type: functional; summary of the method: as §1
Mus musculus [22] = experiment: Toxicity in PS mouse allografted with mouse P388 cells assessed as change in body weight at 50 ug/kg relative to control; assay type: organism-based; settings: in vivo, 0.05 mg/kg; summary of the method: as §3
P388 [23] = experiment: Antitumor activity against mouse P388 cells allografted in PS mouse assessed as median survival time at 12.5 ug/kg relative to control; assay type: functional; summary of the method: as §1
Mus musculus [24] = experiment: Toxicity in PS mouse allografted with mouse P388 cells assessed as survival at 0.2 ug/kg after 4 days; assay type: organism-based; settings: in vivo, 0.0002 mg/kg, 96 h; summary of the method: as §2
Mus musculus [25] = experiment: Toxicity in PS mouse allografted with mouse P388 cells assessed as survival at 50 ug/kg after 4 days; assay type: organism-based; settings: in vivo, 0.05 mg/kg, 96 h; summary of the method: as §2
P388 [26] = experiment: Antitumor activity against mouse P388 cells allografted in PS mouse assessed as median survival time at 6.2 ug/kg relative to control; assay type: functional; summary of the method: as §1
Mus musculus [27] = experiment: Toxicity in PS mouse allografted with mouse P388 cells assessed as change in body weight at 6.2 ug/kg relative to control; assay type: organism-based; settings: in vivo, 0.0062 mg/kg; summary of the method: as §3
Mus musculus [28] = experiment: Toxicity in PS mouse allografted with mouse P388 cells assessed as survival at 12.5 ug/kg after 4 days; assay type: organism-based; settings: in vivo, 0.0125 mg/kg, 96 h; summary of the method: as §2
Mus musculus [29] = experiment: Toxicity in PS mouse allografted with mouse P388 cells assessed as survival at 1.6 ug/kg after 4 days; assay type: organism-based; settings: in vivo, 0.0016 mg/kg, 96 h; summary of the method: as §2
Mus musculus [30] = experiment: Toxicity in PS mouse allografted with mouse P388 cells assessed as change in body weight at 0.8 ug/kg relative to control; assay type: organism-based; settings: in vivo, 0.0008 mg/kg; summary of the method: as §4
KB = experiment: Cytotoxicity against human KB cells; assay type: functional; settings: read-out: ED50 (the source's name)

| SMILES | T/C (P388 [1]) | Activity (Mus musculus [2]) | T/C (P388 [3]) | Activity (Mus musculus [4]) | Activity (Mus musculus [5]) | T/C (P388 [6]) | Activity (Mus musculus [7]) | Activity (Mus musculus [8]) | T/C (P388 [9]) | T/C (P388 [10]) | T/C (P388 [11]) | Activity (Mus musculus [12]) | T/C (P388 [13]) | Activity (Mus musculus [14]) | Activity (Mus musculus [15]) | Activity (Mus musculus [16]) | Activity (Mus musculus [17]) | Activity (Mus musculus [18]) | Activity (Paracentrotus lividus) | Activity (Mus musculus [19]) | other results |
| --- | --- | --- | --- | --- | --- | --- | --- | --- | --- | --- | --- | --- | --- | --- | --- | --- | --- | --- | --- | --- | --- |
| COc1cc2cc(c1Cl)N(C)C(=O)C[C@H](OC(=O)[C@H](C)N(C)C(=O)C(C)C)[C@]1(C)O[C@H]1[C@H](C)[C@@H]1C[C@@](O)(NC(=O)O1)[C@H](OC)/C=C/C=C(\C)C2 | 165% | Non-toxic | <80% | -0.9 g | Non-toxic | 155% | 0.1 g | Non-toxic | 125% | 190% | <80% | 0.4 g | 155% | 0.1 g | 0.1 g | Non-toxic | Non-toxic | 0.3 g | 1 nM | Non-toxic | inhibition (Tubulin (Homo sapiens)): Active; Activity (Mus musculus [20]): 0 g; T/C (P388 [21]): 145%; Activity (Mus musculus [22]): 0.1 g; T/C (P388 [23]): 120%; Activity (Mus musculus [24]): Non-toxic; Activity (Mus musculus [25]): Toxic; T/C (P388 [26]): 155%; Activity (Mus musculus [27]): -1.3 g; Activity (Mus musculus [28]): Non-toxic; Activity (Mus musculus [29]): Non-toxic; Activity (Mus musculus [30]): 0.1 g; EC50 (KB): 0.0036 ng/mL (≈ 0.005 nM) |
| CCC(=O)N(C)[C@@H](C)C(=O)O[C@H]1CC(=O)N(C)c2cc(cc(OC)c2Cl)C/C(C)=C/C=C/[C@@H](OC)[C@@]2(O)C[C@H](OC(=O)N2)[C@@H](C)[C@@H]2O[C@@]12C | 120% | Non-toxic | <80% | -0.6 g | Non-toxic | 154% | -1.3 g | Non-toxic | 137% | 145% | <80% | -0.8 g | 137% | -1.1 g | -2.2 g | Non-toxic | Non-toxic | -1.1 g | 1 ×10⁻⁸ mol/L | Non-toxic | inhibition (Tubulin (Homo sapiens)): Active; Activity (Mus musculus [20]): -1.2 g; T/C (P388 [21]): 150%; Activity (Mus musculus [22]): -1.2 g; T/C (P388 [23]): 104%; Activity (Mus musculus [24]): Non-toxic; Activity (Mus musculus [25]): Toxic; T/C (P388 [26]): 125%; Activity (Mus musculus [27]): -2.1 g; Activity (Mus musculus [28]): Non-toxic; Activity (Mus musculus [29]): Non-toxic; Activity (Mus musculus [30]): -1.1 g |
| COc1cc2cc(c1Cl)N(C)C(=O)C[C@H](OC(=O)[C@H](C)N(C)C(=O)CC(C)C)[C@]1(C)O[C@H]1[C@H](C)[C@@H]1C[C@@](O)(NC(=O)O1)[C@H](OC)/C=C/C=C(\C)C2 | 125% | Non-toxic | <80% | 0.2 g | Non-toxic | 154% | 1.3 g | Non-toxic | 120% | 133% | 116% | -1.1 g | 125% | -0.6 g | -0.4 g | Non-toxic | Non-toxic | 1.4 g | 1 ×10⁻⁸ mol/L | Non-toxic | inhibition (Tubulin (Homo sapiens)): Active; Activity (Mus musculus [20]): -1.3 g; T/C (P388 [21]): 158%; Activity (Mus musculus [22]): -0.5 g; T/C (P388 [23]): 187%; Activity (Mus musculus [24]): Non-toxic; Activity (Mus musculus [25]): Non-toxic; T/C (P388 [26]): 154%; Activity (Mus musculus [27]): 0.8 g; Activity (Mus musculus [28]): Non-toxic; Activity (Mus musculus [29]): Non-toxic; Activity (Mus musculus [30]): 0.7 g |
| COc1cc2cc(c1Cl)N(C)C(=O)C[C@H](OC(=O)C(C)C)[C@]1(C)O[C@H]1[C@H](C)[C@@H]1C[C@@](O)(NC(=O)O1)[C@H](OC)/C=C/C=C(\C)C2OC(C)=O (stereo not given in full) | 125% | Non-toxic | <80% | -0.4 g | Non-toxic | 162% | -0.8 g | Non-toxic | 125% | 137% | 170% | -0.6 g | 133% | -1.3 g | -0.9 g | Non-toxic | Non-toxic | -0.5 g | 1 ×10⁻⁷ mol/L | Non-toxic | inhibition (Tubulin (Homo sapiens)): Active; Activity (Mus musculus [20]): -0.7 g; T/C (P388 [21]): 150%; Activity (Mus musculus [22]): -1 g; T/C (P388 [23]): 179%; Activity (Mus musculus [24]): Non-toxic; Activity (Mus musculus [25]): Non-toxic; T/C (P388 [26]): 166%; Activity (Mus musculus [27]): -0.9 g; Activity (Mus musculus [28]): Non-toxic; Activity (Mus musculus [29]): Non-toxic; Activity (Mus musculus [30]): -1 g; EC50 (KB): 0.0015 ng/mL (≈ 0.00216 nM) |
